Assay results reported in the M2OR odorant receptor database.

Key:
Conditions in all cases: stereoisomer not certain
UniProt Q8VF52 = target: T1, UniProt Q8VF52
T1 sequence (whole entry): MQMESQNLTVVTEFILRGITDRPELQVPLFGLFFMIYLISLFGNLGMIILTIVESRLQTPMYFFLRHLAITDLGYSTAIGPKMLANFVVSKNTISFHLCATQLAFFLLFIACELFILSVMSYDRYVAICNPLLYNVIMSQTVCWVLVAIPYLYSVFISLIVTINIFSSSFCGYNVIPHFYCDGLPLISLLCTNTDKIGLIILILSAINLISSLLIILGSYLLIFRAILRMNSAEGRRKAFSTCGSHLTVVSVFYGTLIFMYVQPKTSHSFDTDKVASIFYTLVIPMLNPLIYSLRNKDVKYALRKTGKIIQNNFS
Method in brief: (§1)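 Whether a receptor–molecule pair is responsive (active) rests on the original authors' judgment that its measured signal was statistically different from baseline. Pairs without that judgment are non-responsive (inactive). Sources used varied assay methods, commonly transient luciferase assays in mammalian cell lines.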

UniProt Q8VFM8 = target: T2, UniProt Q8VFM8
T2 sequence (whole entry): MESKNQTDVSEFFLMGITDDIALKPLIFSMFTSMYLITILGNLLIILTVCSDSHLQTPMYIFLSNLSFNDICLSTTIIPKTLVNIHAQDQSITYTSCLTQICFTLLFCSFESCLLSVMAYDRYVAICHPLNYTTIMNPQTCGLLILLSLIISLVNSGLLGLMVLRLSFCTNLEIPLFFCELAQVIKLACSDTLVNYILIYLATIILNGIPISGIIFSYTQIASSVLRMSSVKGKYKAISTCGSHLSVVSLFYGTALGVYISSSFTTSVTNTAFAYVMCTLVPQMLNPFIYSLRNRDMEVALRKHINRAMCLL
Method in brief: as §1

UniProt Q8VFP5 = target: T3, UniProt Q8VFP5
T3 sequence (whole entry): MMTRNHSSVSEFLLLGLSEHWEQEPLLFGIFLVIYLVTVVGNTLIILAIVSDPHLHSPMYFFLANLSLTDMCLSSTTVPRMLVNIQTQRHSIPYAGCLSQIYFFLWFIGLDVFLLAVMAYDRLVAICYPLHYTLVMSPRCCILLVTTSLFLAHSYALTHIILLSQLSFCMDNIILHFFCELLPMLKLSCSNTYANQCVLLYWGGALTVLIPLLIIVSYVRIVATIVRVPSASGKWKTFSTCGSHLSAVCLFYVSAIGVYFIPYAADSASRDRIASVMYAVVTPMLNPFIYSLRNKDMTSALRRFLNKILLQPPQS
Method in brief: as §1

UniProt Q8VG01 = target: T4, UniProt Q8VG01
T4 sequence (whole entry): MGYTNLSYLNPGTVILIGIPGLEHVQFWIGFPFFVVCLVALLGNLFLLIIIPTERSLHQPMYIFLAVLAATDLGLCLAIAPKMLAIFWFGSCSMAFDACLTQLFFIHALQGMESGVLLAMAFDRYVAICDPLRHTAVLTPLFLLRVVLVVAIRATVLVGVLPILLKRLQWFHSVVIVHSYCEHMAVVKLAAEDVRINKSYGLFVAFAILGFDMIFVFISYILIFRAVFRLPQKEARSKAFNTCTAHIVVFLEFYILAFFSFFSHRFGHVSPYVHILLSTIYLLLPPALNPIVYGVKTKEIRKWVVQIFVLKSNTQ
Method in brief: as §1

UniProt Q8VG27 = target: T5, UniProt Q8VG27
T5 sequence (whole entry): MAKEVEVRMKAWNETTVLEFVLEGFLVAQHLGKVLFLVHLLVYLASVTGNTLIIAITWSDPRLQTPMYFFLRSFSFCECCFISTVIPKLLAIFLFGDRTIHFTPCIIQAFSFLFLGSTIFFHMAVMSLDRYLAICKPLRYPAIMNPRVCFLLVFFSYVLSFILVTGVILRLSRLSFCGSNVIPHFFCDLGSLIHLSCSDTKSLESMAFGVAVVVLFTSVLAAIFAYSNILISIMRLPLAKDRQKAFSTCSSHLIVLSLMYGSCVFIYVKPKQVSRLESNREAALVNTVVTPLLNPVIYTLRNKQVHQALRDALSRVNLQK
Method in brief: as §1

UniProt Q8VG53 = target: T6, UniProt Q8VG53
T6 sequence (whole entry): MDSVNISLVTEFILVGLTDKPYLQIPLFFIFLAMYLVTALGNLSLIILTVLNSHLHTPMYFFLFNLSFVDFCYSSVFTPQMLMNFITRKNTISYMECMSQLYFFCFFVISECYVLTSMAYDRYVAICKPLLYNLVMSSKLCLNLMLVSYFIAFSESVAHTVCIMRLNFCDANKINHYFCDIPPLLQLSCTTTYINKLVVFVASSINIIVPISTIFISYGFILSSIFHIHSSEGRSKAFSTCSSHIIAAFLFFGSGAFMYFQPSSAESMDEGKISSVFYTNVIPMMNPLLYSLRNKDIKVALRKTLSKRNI
Method in brief: as §1

UniProt Q8VG64 = target: T7, UniProt Q8VG64
T7 sequence (whole entry): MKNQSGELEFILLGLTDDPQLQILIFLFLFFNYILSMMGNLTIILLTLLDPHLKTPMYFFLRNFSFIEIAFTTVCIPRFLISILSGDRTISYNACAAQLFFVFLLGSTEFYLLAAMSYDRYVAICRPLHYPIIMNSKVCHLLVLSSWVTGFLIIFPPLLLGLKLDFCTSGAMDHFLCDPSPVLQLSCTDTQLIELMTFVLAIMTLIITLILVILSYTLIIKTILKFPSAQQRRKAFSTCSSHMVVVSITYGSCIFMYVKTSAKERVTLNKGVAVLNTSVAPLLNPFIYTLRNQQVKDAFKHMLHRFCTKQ
Method in brief: as §1

UniProt Q8VGB9 = target: T8, UniProt Q8VGB9
T8 sequence (whole entry): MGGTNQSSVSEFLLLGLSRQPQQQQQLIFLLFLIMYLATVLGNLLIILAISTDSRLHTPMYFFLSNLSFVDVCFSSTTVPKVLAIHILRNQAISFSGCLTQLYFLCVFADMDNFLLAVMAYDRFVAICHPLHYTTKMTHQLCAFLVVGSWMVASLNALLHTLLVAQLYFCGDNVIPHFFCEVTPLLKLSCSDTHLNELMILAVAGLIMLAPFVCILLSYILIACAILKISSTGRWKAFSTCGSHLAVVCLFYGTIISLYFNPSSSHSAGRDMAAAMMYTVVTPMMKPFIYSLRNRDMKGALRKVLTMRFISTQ
Method in brief: as §1

UniProt Q8VGC6 = target: T9, UniProt Q8VGC6
T9 sequence (whole entry): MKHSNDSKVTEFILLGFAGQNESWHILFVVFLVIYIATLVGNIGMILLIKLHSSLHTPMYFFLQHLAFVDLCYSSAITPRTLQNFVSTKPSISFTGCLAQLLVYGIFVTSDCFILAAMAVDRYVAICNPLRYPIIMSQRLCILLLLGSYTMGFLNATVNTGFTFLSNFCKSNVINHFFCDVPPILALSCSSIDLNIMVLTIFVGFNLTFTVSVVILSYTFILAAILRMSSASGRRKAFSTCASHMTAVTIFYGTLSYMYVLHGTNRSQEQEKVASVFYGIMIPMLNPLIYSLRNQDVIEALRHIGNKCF
Method in brief: as §1

UniProt Q8VGJ3 = target: T10, UniProt Q8VGJ3
T10 sequence (whole entry): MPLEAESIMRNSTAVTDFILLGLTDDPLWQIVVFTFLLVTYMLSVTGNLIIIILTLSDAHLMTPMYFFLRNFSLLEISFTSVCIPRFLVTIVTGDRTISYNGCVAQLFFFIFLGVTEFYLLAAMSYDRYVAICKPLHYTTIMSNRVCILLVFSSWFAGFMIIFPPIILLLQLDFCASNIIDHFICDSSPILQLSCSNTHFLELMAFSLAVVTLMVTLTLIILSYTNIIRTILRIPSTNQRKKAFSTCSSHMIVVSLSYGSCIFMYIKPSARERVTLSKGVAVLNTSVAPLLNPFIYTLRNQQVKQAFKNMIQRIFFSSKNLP
Method in brief: as §1

Measured: odorant receptor agonist call;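 note: active if original authors judged signal statistically different from baseline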

CCCCCCC(Br)C(=O)O (stereo not given)
active: UniProt Q8VG01
inactive: UniProt Q8VF52 | UniProt Q8VFM8 | UniProt Q8VFP5 | UniProt Q8VG27 | UniProt Q8VG53 | UniProt Q8VG64 | UniProt Q8VGB9 | UniProt Q8VGC6 | UniProt Q8VGJ3
